Results taken from ChEMBL document CHEMBL3877241 (J Med Chem, 2016).
Active and inactive are the calls of the source. No cut-off for these calls is given here.

Columns and labels:
[1] = target: Tyrosine-protein kinase JAK1 (Homo sapiens) (UniProt P23458); test: Inhibition of JAK1 (unknown origin) at 0.1 uM preincubated for 20 mins followed by [33P]ATP addition measured after 120 mins by Hotspot assay relative to control
Outline: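 Radiometric HotSpot kinase assay. Buffer: 20 mM HEPES pH 7.5, 10 mM MgCl2, 1 mM EGTA, 0.02% Brij35, 0.02 mg/mL BSA, 0.1 mM Na3VO4, 2 mM DTT, 1% DMSO. Compound added about 20 min before ATP/[33P]ATP (10 μM final). Reactions run 120 min at 25 °C, spotted on P81 filters and washed in phosphoric acid. Activity expressed relative to DMSO after background subtraction. Single-concentration panel at 100 nM in duplicate.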

[2] = target: Histone deacetylase 3/Nuclear receptor corepressor 2 (HDAC3/NCoR2) (Homo sapiens, UniProt O15379); test: Inhibition of full length human recombinant C-terminal His-tagged HDAC3 (1 to 428 residues)/N-terminal GST-tagged NCOR2 (395 to 489 residues) expressed in insect cells preincubated with enzyme followed by fluorogenic Arg-His-Lys-Lys(Ac)-AMC substrate addition measured after 2 hrs by fluorescence assay
[3] = target: Polyamine deacetylase HDAC10 (Homo sapiens, UniProt Q969S8); test: Inhibition of HDAC10 (unknown origin) preincubated with enzyme followed by fluorogenic Arg-His-Lys-Lys(Ac)-AMC substrate addition measured after 2 hrs by fluorescence assay
Polyamine deacetylase HDAC10, sequence (Q969S8 whole entry, the tested form may be a part): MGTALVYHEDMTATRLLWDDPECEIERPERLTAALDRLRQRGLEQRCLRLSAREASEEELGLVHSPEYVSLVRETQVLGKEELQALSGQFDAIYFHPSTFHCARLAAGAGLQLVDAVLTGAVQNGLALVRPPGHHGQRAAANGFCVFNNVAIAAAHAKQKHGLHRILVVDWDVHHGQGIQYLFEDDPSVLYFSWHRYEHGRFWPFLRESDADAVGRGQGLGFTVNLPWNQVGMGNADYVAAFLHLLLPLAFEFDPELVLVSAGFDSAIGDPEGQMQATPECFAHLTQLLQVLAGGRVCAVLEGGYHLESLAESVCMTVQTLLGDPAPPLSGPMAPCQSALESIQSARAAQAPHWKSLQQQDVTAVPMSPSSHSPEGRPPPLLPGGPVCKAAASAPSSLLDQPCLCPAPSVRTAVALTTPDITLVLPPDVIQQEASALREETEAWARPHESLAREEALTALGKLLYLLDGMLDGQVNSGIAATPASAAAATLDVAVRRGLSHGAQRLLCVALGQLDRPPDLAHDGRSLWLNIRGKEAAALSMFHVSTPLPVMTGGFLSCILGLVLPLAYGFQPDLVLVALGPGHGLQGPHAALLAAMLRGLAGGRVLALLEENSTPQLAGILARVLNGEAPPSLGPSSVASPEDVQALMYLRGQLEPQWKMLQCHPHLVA

[4] = target: Histone deacetylase 11 (Homo sapiens, UniProt Q96DB2); test: Inhibition of human recombinant N-terminal His-tagged HDAC11 (1 to 347 residues) expressed in baculovirus infected insect cells preincubated with enzyme followed by fluorogenic Arg-His-Lys-Lys(Ac)-AMC substrate addition measured after 2 hrs by fluorescence assay relative to control
Histone deacetylase 11, sequence (Q96DB2 whole entry, the tested form may be a part): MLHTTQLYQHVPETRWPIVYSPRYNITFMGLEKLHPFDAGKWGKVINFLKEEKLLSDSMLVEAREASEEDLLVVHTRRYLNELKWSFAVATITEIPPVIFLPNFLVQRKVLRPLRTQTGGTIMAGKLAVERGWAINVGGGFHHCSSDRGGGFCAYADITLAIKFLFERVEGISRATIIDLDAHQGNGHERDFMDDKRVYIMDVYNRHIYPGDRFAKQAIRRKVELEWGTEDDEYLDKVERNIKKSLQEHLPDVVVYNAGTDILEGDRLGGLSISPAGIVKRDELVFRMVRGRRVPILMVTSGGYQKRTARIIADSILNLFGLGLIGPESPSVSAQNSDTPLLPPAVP

[5] = target: Mitogen-activated protein kinase 10 (Homo sapiens, UniProt P53779); test: Inhibition of human MAPK10 (V28 to Q422 residues) expressed in mammalian expression system assessed as residual activity at 100 nM by KINOMEScan assay relative to control
Mitogen-activated protein kinase 10, sequence (P53779 whole entry, the tested form may be a part): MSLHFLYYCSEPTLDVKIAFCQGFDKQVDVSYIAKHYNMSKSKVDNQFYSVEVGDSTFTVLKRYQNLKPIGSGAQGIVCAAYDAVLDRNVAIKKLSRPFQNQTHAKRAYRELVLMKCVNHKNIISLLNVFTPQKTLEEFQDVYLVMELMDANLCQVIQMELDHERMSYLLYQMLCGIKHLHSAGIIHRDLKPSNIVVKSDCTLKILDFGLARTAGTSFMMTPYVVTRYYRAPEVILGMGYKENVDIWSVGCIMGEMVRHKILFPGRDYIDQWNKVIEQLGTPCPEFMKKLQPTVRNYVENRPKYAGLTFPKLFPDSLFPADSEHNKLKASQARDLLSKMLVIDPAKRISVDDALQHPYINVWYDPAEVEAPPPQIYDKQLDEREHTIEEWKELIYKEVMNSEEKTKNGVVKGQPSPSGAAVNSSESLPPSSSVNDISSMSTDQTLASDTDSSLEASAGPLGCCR
Outline: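 DiscoveRx competition-binding panel of 97 kinases, measuring binding to the kinase ATP site rather than catalytic turnover. The test compound was run at a single 100 nM concentration. Results are given as % of control binding.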

[6] = test system: Mast/stem cell growth factor receptor Kit (Homo sapiens), P10721 [V559D,T670I]; test: Inhibition of human KIT (Y545 to D952 residues) V559D/T670I double mutant expressed in bacterial expression system assessed as residual activity at 100 nM by KINOMEScan assay relative to control
Mast/stem cell growth factor receptor Kit (Homo sapiens), P10721 [V559D,T670I], sequence (P10721 whole entry V559D/T670I, the tested form may be a part): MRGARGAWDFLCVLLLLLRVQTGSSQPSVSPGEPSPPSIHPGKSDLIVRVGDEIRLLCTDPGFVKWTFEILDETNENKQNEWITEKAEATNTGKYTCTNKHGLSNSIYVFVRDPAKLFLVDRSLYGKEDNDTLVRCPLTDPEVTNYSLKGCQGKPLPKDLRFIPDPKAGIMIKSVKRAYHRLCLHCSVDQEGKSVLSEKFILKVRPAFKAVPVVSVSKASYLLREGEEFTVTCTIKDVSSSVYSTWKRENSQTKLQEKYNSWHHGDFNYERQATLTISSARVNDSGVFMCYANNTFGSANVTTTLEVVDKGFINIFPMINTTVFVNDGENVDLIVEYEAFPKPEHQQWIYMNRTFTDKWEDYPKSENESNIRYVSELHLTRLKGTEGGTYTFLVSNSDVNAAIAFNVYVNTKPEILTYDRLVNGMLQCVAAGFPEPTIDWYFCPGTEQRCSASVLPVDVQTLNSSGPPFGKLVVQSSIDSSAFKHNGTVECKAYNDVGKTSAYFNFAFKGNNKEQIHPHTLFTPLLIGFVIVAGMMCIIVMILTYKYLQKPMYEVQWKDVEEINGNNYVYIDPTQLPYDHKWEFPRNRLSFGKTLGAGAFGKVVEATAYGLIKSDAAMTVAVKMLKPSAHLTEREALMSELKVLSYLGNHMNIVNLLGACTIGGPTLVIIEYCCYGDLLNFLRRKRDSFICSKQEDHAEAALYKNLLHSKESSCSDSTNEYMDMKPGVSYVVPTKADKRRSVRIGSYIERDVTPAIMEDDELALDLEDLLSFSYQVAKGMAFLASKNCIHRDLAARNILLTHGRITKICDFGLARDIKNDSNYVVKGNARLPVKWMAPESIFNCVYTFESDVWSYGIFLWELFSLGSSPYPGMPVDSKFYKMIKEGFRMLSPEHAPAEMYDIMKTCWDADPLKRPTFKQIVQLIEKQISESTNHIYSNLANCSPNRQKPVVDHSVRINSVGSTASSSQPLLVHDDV
Outline: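 Done by DiscoveRx as an ATP-site binding panel covering 97 kinases across the kinome. It measures binding rather than inhibition of phosphate transfer. The compound was tested at 100 nM, and the result is expressed as percent of control binding.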

[7] = target: Non-receptor tyrosine-protein kinase TYK2 (Homo sapiens, UniProt P29597); test: Inhibition of human TYK2 (V877 to C1187 residues) expressed in mammalian expression system by KINOMEScan assay
Non-receptor tyrosine-protein kinase TYK2, sequence (P29597 whole entry, the tested form may be a part): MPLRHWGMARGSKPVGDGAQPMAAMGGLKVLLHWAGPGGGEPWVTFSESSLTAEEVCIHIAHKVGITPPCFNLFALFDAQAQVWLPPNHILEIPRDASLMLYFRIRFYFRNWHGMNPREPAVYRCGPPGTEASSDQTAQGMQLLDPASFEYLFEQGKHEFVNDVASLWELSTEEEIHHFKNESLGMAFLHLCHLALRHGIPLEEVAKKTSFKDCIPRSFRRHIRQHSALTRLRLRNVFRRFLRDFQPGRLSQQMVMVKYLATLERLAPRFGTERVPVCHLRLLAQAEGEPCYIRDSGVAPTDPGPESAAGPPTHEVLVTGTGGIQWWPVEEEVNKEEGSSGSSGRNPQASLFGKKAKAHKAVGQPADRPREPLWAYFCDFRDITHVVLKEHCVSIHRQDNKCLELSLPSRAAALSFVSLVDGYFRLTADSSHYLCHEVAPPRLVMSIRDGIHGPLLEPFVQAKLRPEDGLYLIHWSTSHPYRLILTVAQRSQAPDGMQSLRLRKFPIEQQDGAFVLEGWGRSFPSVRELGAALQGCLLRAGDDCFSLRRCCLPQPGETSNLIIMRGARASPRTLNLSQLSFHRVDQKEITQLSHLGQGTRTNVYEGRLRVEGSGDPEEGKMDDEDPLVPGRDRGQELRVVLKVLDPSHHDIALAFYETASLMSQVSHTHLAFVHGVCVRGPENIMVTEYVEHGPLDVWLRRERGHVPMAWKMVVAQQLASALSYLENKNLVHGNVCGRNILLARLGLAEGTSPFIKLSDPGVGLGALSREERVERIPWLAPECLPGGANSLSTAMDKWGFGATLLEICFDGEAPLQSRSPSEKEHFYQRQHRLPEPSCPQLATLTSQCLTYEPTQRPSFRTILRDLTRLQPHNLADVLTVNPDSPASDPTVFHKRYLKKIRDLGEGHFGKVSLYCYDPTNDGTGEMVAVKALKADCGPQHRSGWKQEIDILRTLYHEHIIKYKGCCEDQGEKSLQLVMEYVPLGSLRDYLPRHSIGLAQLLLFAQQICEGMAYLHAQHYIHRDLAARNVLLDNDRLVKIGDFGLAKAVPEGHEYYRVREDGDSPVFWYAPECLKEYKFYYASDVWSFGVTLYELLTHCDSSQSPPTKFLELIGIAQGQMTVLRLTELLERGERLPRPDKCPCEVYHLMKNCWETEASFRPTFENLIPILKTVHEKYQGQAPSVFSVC

[8] = target: T1, Protein deacetylase HDAC6 (Homo sapiens) (UniProt Q9UBN7); test: Inhibition of HDAC6 in HEL 92.1.7 cells harboring JAK2 V617F mutant assessed as increase in acetylated tubulin level at 0.1 uM after 1 hr by immunoblot method; assay type: cell-based
T1 sequence (whole entry): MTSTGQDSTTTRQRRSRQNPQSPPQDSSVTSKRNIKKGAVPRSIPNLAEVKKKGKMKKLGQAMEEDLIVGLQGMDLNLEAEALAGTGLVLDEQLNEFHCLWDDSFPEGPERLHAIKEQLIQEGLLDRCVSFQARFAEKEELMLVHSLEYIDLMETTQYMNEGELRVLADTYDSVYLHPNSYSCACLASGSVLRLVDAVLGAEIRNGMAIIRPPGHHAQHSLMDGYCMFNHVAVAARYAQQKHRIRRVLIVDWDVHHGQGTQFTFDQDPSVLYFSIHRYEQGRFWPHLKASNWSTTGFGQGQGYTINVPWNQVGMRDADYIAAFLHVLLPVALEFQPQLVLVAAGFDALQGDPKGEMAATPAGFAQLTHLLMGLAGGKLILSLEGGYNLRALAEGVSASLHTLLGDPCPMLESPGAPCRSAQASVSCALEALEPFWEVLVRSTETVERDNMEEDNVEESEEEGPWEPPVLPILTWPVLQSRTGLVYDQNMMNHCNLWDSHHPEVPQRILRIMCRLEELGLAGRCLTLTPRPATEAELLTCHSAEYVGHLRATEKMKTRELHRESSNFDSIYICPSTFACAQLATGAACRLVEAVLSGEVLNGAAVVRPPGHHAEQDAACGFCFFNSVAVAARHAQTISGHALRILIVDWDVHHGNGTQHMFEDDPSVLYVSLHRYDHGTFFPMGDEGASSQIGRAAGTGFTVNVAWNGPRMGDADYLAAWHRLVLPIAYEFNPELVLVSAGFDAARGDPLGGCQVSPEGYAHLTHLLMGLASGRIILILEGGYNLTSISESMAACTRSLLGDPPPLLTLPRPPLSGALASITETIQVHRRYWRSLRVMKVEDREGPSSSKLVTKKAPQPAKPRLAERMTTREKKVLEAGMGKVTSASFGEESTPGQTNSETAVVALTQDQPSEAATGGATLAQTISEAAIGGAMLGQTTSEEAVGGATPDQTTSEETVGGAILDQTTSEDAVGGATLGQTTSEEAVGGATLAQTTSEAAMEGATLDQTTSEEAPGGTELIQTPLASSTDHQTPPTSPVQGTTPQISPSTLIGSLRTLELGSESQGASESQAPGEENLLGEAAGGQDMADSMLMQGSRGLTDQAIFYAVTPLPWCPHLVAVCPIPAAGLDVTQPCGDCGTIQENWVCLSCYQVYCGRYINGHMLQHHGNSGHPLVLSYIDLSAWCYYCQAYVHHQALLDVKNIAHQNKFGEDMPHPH
Outline: (§1)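 HEL92.1.7 cells seeded at 5x10^5/mL and treated 1 h at 0, 0.1, 0.5 and 1 μM. Lysed in RIPA with phosphatase/protease inhibitors, run on 10% SDS-PAGE and blotted to PVDF. Probed for acetyl-tubulin, acetyl-H3 (Lys9/Lys14), p-JAK2 (Y1007/1008) and p-STAT5 (Tyr694); membranes re-probed for tubulin, H3, JAK2 and STAT5. Quantified by densitometry.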

[9] = test system: MOLM-14; test: Induction of apoptosis in human MOLM14 cells assessed as late apoptotic cells at 1.5 uM after 48 hrs by Annexin-V FITC/propidium iodide staining based flow cytometry (reference value: 2.1 to 2.2%); assay type: functional
[10] = test system: Tyrosine-protein kinase JAK2 (Homo sapiens), O60674 [V617F]; test: Induction of JAK2 V617F mutant phosphorylation at Y1007/8 residues in HEL 92.1.7 cells at 0.1 to 1 uM after 1 hr by immunoblot method; assay type: cell-based; outline: as §1

Tyrosine-protein kinase JAK1 (Homo sapiens), sequence (P23458 whole entry): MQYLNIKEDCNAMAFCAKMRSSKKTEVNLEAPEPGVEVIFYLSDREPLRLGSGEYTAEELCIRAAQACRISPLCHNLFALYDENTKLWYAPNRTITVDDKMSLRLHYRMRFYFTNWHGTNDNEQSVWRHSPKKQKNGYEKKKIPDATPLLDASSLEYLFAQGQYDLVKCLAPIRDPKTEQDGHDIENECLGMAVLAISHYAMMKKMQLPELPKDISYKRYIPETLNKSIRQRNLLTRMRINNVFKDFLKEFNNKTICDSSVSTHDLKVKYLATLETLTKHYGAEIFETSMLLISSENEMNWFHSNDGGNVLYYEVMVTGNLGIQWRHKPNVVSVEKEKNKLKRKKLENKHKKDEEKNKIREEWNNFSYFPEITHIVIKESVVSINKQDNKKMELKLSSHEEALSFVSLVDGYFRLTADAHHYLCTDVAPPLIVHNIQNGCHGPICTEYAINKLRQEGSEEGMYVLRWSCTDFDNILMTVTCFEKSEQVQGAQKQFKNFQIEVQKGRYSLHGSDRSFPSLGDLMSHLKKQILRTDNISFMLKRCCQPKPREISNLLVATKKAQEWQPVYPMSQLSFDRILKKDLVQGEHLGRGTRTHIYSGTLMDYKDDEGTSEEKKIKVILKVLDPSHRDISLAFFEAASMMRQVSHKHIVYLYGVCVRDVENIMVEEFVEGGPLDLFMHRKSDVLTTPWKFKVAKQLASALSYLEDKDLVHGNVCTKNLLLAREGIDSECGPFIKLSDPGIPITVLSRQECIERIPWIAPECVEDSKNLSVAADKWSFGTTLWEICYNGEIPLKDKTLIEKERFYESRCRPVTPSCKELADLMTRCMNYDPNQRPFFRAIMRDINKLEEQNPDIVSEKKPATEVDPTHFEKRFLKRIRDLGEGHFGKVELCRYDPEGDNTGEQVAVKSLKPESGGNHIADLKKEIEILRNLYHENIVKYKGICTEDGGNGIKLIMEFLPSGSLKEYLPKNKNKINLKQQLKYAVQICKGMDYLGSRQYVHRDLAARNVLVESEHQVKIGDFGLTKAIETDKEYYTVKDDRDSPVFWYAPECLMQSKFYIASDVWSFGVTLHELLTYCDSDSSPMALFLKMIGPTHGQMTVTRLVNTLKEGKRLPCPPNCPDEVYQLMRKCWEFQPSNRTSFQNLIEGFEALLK

## O=C(CCCCCCOc1ccc2cc1COC/C=C/COCc1cccc(c1)-c1ccnc(n1)N2)NO
[1]
  inhibition: 8.7%
[2]
  IC50: 2170 nM
[3]
  IC50: 80 nM
[4]
  IC50: 930 nM
[5]
  Activity: 29%
[6]
  Activity: 31%
[7]
  IC50: 10 to 1000 nM
[8]
  inhibition: Active
[9]
  Activity: 13%
[10]
  Activity: Active
